Activity calls are given as the source filed them. The calls are words filed in the database; no cut-off is given here.

In series [1] the target is Calcitonin gene-related peptide type 1 receptor (Homo sapiens, UniProt O60894+Q16602). Kind of series: Displacement of [125I]CGRP from CGRP receptor in human SK-N-MC cell membrane after 2 hrs. The series is classed as cell membranes. (In general: Displacement assays read how much labelled ligand stays bound in the presence of the test substance.)
In series [2] the target is T1, Cytochrome P450 3A4 (Homo sapiens, UniProt P08684). Put plainly: Inhibition of human recombinant CYP3A4 expressed in baculo-virus infected insect microsomes using benzyloxyresorufin as substrate after 45 mins by fluorescence detection assay. The series is classed as ADME, Microsome.
T1 sequence (P08684 whole entry): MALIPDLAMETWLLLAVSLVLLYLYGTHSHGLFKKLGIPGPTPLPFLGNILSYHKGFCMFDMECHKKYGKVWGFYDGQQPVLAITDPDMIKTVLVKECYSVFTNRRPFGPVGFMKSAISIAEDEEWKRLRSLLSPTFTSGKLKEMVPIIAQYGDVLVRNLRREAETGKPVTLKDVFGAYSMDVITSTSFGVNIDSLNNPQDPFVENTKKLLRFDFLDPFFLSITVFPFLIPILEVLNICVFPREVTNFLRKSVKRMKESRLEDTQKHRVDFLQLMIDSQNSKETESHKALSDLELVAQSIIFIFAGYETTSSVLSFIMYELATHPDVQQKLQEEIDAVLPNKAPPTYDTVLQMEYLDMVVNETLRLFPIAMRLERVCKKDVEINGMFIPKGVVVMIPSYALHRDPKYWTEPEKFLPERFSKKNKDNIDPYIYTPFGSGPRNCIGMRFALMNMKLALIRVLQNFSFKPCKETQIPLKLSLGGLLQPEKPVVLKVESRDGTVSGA
In series [3] the target is T1, Cytochrome P450 3A4. Kind of series: Inhibition of human recombinant CYP3A4 expressed in baculo-virus infected insect microsomes using 7-benzyloxy-4-trifluoromethylcoumarin as substrate after 20 mins by fluorescence detection assay. The series is classed as ADME, Microsome.
The test system of series [4] is Callithrix jacchus. Kind of series: Antimigraine activity in marmosets assessed as inhibition of CGRP-induced increase in facial blood flow at 1 mg/kg, sc administered 30 mins post CGRP-challenge measured up to 105 mins by laser doppler flowmetry. The series is classed as functional, organism-based. Set-up: dose 1 mg/kg. In a few lines:
(§1)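 Anesthetized marmosets; facial blood flow raised by iv hαCGRP (10 µg/kg) at 45 min intervals (-30, 15, 60, 105 min). Antagonist given sc at 0 min (dose range 0.3–1 mg/kg). CGRP-induced changes in facial blood flow read by laser Doppler flowmetry.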

Series [5] relates to Callithrix jacchus. Kind of series: Antimigraine activity in sc dosed marmosets assessed as inhibition of CGRP-induced increase in facial blood flow administered 30 mins post CGRP-challenge measured up to 105 mins by laser doppler flowmetry. The series is classed as functional, organism-based. The method in brief: as §1
Series [6] in a line: Cardiovascular toxicity in human coronary arteries assessed as induction of vasoconstriction up to 10 uM after 30 mins. Also noted: species or system Coronary artery. To be noted: 0.5 h. The method in brief:
(§2)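 Ex vivo human arteries in tissue baths; test agent applied up to 10 µM and contraction recorded. Serotonin (10 µM) added to each bath at session end as the reference for maximal vessel contractility; contraction expressed as percent of serotonin maximum.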

Series [7] can be described thus: Cardiovascular toxicity in human coronary arteries assessed as induction of vasoconstriction after 30 mins relative to serotonin. Set-up: species or system Coronary artery. The method in brief:
as §2

Series [8] in a line: Cardiovascular toxicity in human coronary arteries assessed as induction of vasoconstriction after 30 mins. Also noted: species or system Coronary artery. To be noted: for Activity: 0.5 h; for EC50 at 30 min: human coronary arteries. In a few lines: as §2

Chain of Calcitonin gene-related peptide type 1 receptor (Q16602 whole entry, one chain of several): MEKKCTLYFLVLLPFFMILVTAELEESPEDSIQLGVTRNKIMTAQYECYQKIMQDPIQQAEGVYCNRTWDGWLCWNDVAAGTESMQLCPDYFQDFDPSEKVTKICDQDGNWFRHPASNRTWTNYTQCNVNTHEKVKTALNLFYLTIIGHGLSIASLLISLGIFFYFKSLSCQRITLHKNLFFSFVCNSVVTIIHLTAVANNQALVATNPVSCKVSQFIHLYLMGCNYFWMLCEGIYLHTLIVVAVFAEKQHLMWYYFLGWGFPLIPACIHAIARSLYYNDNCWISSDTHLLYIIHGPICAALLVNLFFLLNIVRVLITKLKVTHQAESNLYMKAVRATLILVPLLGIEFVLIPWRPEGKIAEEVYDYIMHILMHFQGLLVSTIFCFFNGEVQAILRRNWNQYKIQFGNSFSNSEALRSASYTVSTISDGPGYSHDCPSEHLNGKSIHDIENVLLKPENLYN

Regarding `O=C(N[C@H](CCc1ccc(O)cc1)C(=O)N1CCC(N2CCCCC2)CC1)N1CCC(n2c(=O)[nH]c3ccccc32)CC1`, in series [1], the Ki – broadly, a dissociation constant, usually derived from enzyme kinetics or from competition with a known ligand – was 2.1 µM.

As for `O=C(N[C@H](Cc1ccccc1)C(=O)N1CCC(N2CCCCC2)CC1)N1CCC(n2c(=O)[nH]c3ccccc32)CC1`, the Ki in series [1] turned out to be 0.3 µM.

`O=C(N[C@H](Cc1ccc2nn[nH]c2c1)C(=O)N1CCC(N2CCCCC2)CC1)N1CCC(N2Cc3ccccc3NC2=O)CC1`: in series [1], the Ki amounted to 0.00055 µM. The IC50 (usually the concentration that inhibits the measured activity by half) at Cytochrome P450 3A4 [2] was 23 µM.

`O=C(N[C@H](Cc1csc2ccccc12)C(=O)N1CCC(N2CCCCC2)CC1)N1CCC(n2c(=O)[nH]c3ccccc32)CC1`: the Ki in series [1] is 0.00055 µM. The figures for the concentration for half-maximal inhibition (IC50) at Cytochrome P450 3A4 [3] and on Cytochrome P450 3A4 [2] were 0.87 µM and 0.084 µM, respectively.

As for `O=C(NC(Cc1ccc2[nH]ccc2c1)C(=O)N1CCC(N2CCCCC2)CC1)N1CCC(n2c(=O)[nH]c3ccccc32)CC1` (racemic), the inhibition constant Ki in series [1] amounted to 0.032 µM. Moreover, at Cytochrome P450 3A4 [2], the IC50 stood at 2.5 µM.

With `O=C(N[C@H](Cc1ccc(-c2ccccc2)cc1)C(=O)N1CCC(N2CCCCC2)CC1)N1CCC(n2c(=O)[nH]c3ccccc32)CC1`, the Ki in series [1] came out at 0.25 µM. In addition, at Cytochrome P450 3A4 [2], the IC50 was determined as 1.3 µM.

As to `O=C(N[C@@H](Cc1ccc2[nH]ncc2c1)C(=O)N1CCC(N2CCCCC2)CC1)N1CCC(N2Cc3ccccc3NC2=O)CC1`, the IC50 at Cytochrome P450 3A4 [2] was 7.3 µM. Further, the inhibition entry in the series on Callithrix jacchus [4] was “inactive”.

In the case of `CC(=O)Nc1ccc(C[C@@H](NC(=O)N2CCC(n3c(=O)[nH]c4ccccc43)CC2)C(=O)N2CCC(N3CCCCC3)CC2)cc1`, the Ki in series [1] is 1.9 µM.

In the case of `O=C(N[C@H](Cc1ccc2[nH]c(=O)oc2c1)C(=O)N1CCC(N2CCCCC2)CC1)N1CCC(N2Cc3ccccc3NC2=O)CC1`, the Ki in series [1] was 0.00027 µM. For the same compound, the IC50 at Cytochrome P450 3A4 [2] came out at 30 µM.

With `O=C(N[C@H](Cc1ccc(O)cc1)C(=O)N1CCC(N2CCCCC2)CC1)N1CCC(n2c(=O)[nH]c3ccccc32)CC1`, the inhibition constant Ki in series [1] worked out at 0.0025 µM. On Cytochrome P450 3A4 [2], the IC50 was above 40 µM.

For the compound `O=C(N[C@H](Cc1cc(Br)c(O)c(Br)c1)C(=O)N1CCC(N2CCCCC2)CC1)N1CCC(n2c(=O)[nH]c3ccccc32)CC1`, in series [1], the Ki is 0.00065 µM. Besides, on Cytochrome P450 3A4 [2], the IC50 was 2.4 µM.

For the compound `O=C(N[C@H](Cc1cccc2ccccc12)C(=O)N1CCC(N2CCCCC2)CC1)N1CCC(n2c(=O)[nH]c3ccccc32)CC1`, the Ki in series [1] came out at 0.0072 µM. In addition, the IC50 on Cytochrome P450 3A4 [2] was 0.03 µM.

Regarding `NC(=O)CC[C@@H](NC(=O)N1CCC(n2c(=O)[nH]c3ccccc32)CC1)C(=O)N1CCC(N2CCCCC2)CC1`, the Ki in series [1] is above 1 µM.

Take `Nc1ccc(C[C@@H](NC(=O)N2CCC(n3c(=O)[nH]c4ccccc43)CC2)C(=O)N2CCC(N3CCCCC3)CC2)cc1`: the Ki in series [1] amounted to 0.75 µM.

For the compound `Cn1cc(C[C@@H](NC(=O)N2CCC(n3c(=O)[nH]c4ccccc43)CC2)C(=O)N2CCC(N3CCCCC3)CC2)c2ccccc21`, in series [1], the Ki was 0.016 µM. Besides, on Cytochrome P450 3A4 [2], the IC50 is 0.1 µM.

As for `CC(C)C[C@@H](NC(=O)N1CCC(n2c(=O)[nH]c3ccccc32)CC1)C(=O)N1CCC(N2CCCCC2)CC1`, the Ki in series [1] is 2.4 µM. The half-inhibitory concentration (IC50) at Cytochrome P450 3A4 [2] is 16 µM.

For `O=C(O)CC[C@@H](NC(=O)N1CCC(n2c(=O)[nH]c3ccccc32)CC1)C(=O)N1CCC(N2CCCCC2)CC1`, the Ki in series [1] is above 1 µM.

As for `O=C(N[C@H](CCc1ccccc1)C(=O)N1CCC(N2CCCCC2)CC1)N1CCC(n2c(=O)[nH]c3ccccc32)CC1`, the Ki in series [1] is above 1 µM.

Turning to `O=C1Cc2cc(C[C@@H](NC(=O)N3CCC(N4Cc5ccccc5NC4=O)CC3)C(=O)N3CCC(N4CCCCC4)CC3)ccc2N1`, the Ki in series [1] was found to be 0.00065 µM. The IC50 at Cytochrome P450 3A4 [2] stood at 11 µM.

Regarding `O=C(N[C@H](Cc1ccc2[nH]ncc2c1)C(=O)N1CCC(N2CCCCC2)CC1)N1CCC(N2Cc3ccccc3NC2=O)CC1`, the inhibition result with Callithrix jacchus [5] is “Dose-dependent effect”. Besides, the Activity result in series [6] was “Non-toxic”.

With `O=C(N[C@H](Cc1ccc2ccccc2c1)C(=O)N1CCC(N2CCCCC2)CC1)N1CCC(n2c(=O)[nH]c3ccccc32)CC1`, the Ki in series [1] worked out at 0.23 µM. For the same compound, at Cytochrome P450 3A4 [2], the IC50 amounted to 0.03 µM.

Regarding `O=C(N[C@H](Cc1c[nH]c2ccccc12)C(=O)N1CCC(N2CCCCC2)CC1)N1CCC(n2c(=O)[nH]c3ccccc32)CC1`, in series [1], the Ki was determined as 0.084 µM. Further, the concentration for half-maximal inhibition (IC50) on Cytochrome P450 3A4 [2] is above 40 µM.

Consider `CN(C)CCc1c[nH]c2ccc(C[C@H]3COC(=O)N3)cc12` [ZOLMITRIPTAN], for which the Emax (as a rule, the size of the effect at its maximum, as opposed to the concentration needed) at 0.5 h in series [7] stood at 39%. Further, in series [8], the Activity entry is “Dose-dependent effect” and the 50% effective concentration (EC50) – broadly, the concentration that produces a half-maximal response – at 30 min was 0.04 µM.

Consider `O=C(NC(Cc1ccc2[nH]ncc2c1)C(=O)N1CCC(N2CCCCC2)CC1)N1CCC(n2c(=O)[nH]c3ccccc32)CC1` (racemic), for which the inhibition constant Ki in series [1] was determined as 0.068 µM. For the same compound, at Cytochrome P450 3A4 [2], the IC50 is 17 µM. Further, the Activity result in series [6] is recorded as “Non-toxic”.

On to `O=C(N[C@@H](C(=O)N1CCC(N2CCCCC2)CC1)c1ccccc1)N1CCC(n2c(=O)[nH]c3ccccc32)CC1`, for which the Ki in series [1] was above 1 µM.

As for `Cc1nc2cc(C[C@@H](NC(=O)N3CCC(N4Cc5ccccc5NC4=O)CC3)C(=O)N3CCC(N4CCCCC4)CC3)ccc2[nH]1`, in series [1], the Ki was 0.028 µM.

With `COc1ccc(C[C@@H](NC(=O)N2CCC(n3c(=O)[nH]c4ccccc43)CC2)C(=O)N2CCC(N3CCCCC3)CC2)cc1`, in series [1], the Ki turned out to be 1.4 µM.

As for `O=C(N[C@@H](Cc1cc(Br)c(O)c(Br)c1)C(=O)N1CCC(N2CCCCC2)CC1)N1CCC(n2c(=O)[nH]c3ccccc32)CC1`, in series [1], the inhibition constant (Ki) is above 1 µM.

Turning to `CNS(=O)(=O)Cc1ccc2[nH]cc(CCN(C)C)c2c1`, the Emax at 0.5 h in series [7] stood at 48%. Moreover, in series [8], the Activity result is reported as “Dose-dependent effect” and the EC50 at 30 min was 0.12 µM.

These data come from ChEMBL document CHEMBL2057150, “The synthesis and SAR of calcitonin gene-related peptide (CGRP) receptor antagonists derived from tyrosine surrogates. Part 1” (Bioorg Med Chem Lett, 2012).
